Sampled rows, rich in hits. Any-hit rate of the full collection: about 4.4%.
MsrA act = activators of bovine methionine sulfoxide reductase A; purified bovine MsrA, absorbance read-out; activation, % at 10.6 µM; 360,000 compounds, 0.3% hits; in the data active means activation above about 7.5%;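 further: 0% = vehicle and 100% = reference activator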
TbMetRS inhib = Trypanosoma brucei MetRS inhibition; purified T. brucei MetRS, ATP depletion, Kinase-Glo luminescence; inhibition, % at 11.9 µM; 360,000 compounds, 0.4% hits;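 active means inhibition above a per-plate cutoff of the control wells' mean inhibition plus 3 SD, cut at about 5.5% in these data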;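 further: 0% = DMSO wells median and 100% = median of wells with control inhibitor compound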
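Material: T. brucei methionyl-tRNA synthetase, purified; reagent: substrates ATP, L-methionine and bulk Escherichia coli tRNA; dosing: 11.9 µM single point; timing: 15 min plus 2 h at 25 °C; detection: luminescence of leftover ATP; evaluation: % inhibition; control set: DMSO-only wells as low control; replicates: singlicate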
MsrA inhibitor = inhibits bovine methionine sulfoxide reductase A; inhibition, % at 15.5 µM; 360,000 compounds, 0.75% hits; purified bovine MsrA, absorbance read-out; in the data active means inhibition above about 4.5%;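 further: 0% = vehicle wells with enzyme and 100% = reference inhibitor wells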
HTR2A ag = mouse HTR2A agonism via beta-arrestin recruitment; P35363; CHO-K1 mHTR2A beta-arrestin complementation, luminescence; percent of 30 µM serotonin response; activation, % at 7.6 µM; 360,000 compounds, 0.66% hits;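 active means activation above a run cutoff, the mean activation of all tested compounds plus 3 SD, cut at about 14% in these data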;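 further: 0% = plate median of compound wells and 100% = 30 µM serotonin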
Target sequence (P35363 whole entry, looked up): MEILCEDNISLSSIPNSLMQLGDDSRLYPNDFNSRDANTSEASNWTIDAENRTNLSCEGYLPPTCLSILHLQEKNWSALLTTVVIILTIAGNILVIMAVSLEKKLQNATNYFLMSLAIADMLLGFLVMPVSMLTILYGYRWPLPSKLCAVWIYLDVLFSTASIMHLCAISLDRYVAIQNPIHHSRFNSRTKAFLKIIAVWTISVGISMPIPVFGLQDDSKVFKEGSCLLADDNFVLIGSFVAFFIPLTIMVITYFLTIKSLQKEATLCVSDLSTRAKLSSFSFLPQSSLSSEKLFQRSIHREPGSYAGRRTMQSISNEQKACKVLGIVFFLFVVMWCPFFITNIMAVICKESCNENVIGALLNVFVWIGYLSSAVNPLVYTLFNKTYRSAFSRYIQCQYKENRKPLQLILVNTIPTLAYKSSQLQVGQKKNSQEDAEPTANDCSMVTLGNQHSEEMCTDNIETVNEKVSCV
AHR act = activates the human aryl hydrocarbon receptor; P35869; AHR-responsive luciferase reporter cells, luminescence; activation, % at 5 µM; 320,000 compounds, 2.5% hits; AID 2796; in the data active means activation above about 47%;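 further: 0% = vehicle wells and 100% = reference agonist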
AI-2 QS modul = modulates the Vibrio harveyi AI-2 quorum sensing system; activity change, % at 7.5 µM; 300,000 compounds, 0.4% hits; Vibrio harveyi JMH597 AI-2 luminescence/OD600 ratio, 9 h; hits give low values; strain lacks LuxN and CqsS sensors; 0 = neutral-control median; in the data active means activity change below about -75%, passing the limit was not always enough;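 further: luminescence divided by OD600 gain over 9 h not by final OD600 alone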
Starred values were filed as active, the others as inactive; ? = inconclusive; nt = no result given.

SMILES | MsrA act | TbMetRS inhib | MsrA inhibitor | HTR2A ag | AHR act | AI-2 QS modul
CCc1nc2c(OCc3cc(Cl)cc(Cl)c3)cccn2c1N(C)C(=O)c1ccc(C)cc1 | -2 | 0 | 2 | -1 | nt | nt
CCCn1nc(NC(=O)c2cccs2)c2cc3cc(OC)ccc3nc21 | -4 | 0 | 0 | -1 | 66* | 30
NC(=NCc1ccc2c(c1)OCO2)NC(=O)c1ccccc1 | -1 | 1 | 1 | -9 | nt | -77*
O=C(NCCN1CCN(c2cccc(Cl)c2)CC1)c1cccn2c(=O)c3ccccc3nc12 | -2 | -1 | 0 | -7 | nt | nt
O=C(c1ccco1)N1CCN(c2ncnc3c(-c4ccc(Cl)cc4)nsc23)CC1 | -3 | 0 | nt | -3 | 58* | 14
COc1ccc([N+](=O)[O-])c(S(=O)(=O)c2ccc(Cl)cc2)n1 | -3 | 2 | 0 | -8 | 1 | -145*
Cc1nc2c(-c3ccc(F)cc3)cnn2c2c1CCC2 | -6 | -1 | 1 | 3 | 71* | -2
COc1ccccc1C1C=C(c2ccc(C)cc2)Nc2nnnn21 (centres undefined) | -11 | -1 | 0 | 1 | 54* | -12
Oc1cc(O)cc(C=Cc2ccc(O)c(O)c2)c1 | nt | nt | 3 | nt | nt | nt
O=C(CCc1ccccc1)NNC(=O)COc1ccc([N+](=O)[O-])cc1 | -2 | 0 | 0 | 0 | 2 | 13
CC(Sc1n[nH]c(=O)n1Cc1ccccc1)C(=O)NCC1CCCO1 (centres undefined) | -6 | 0 | 0 | 2 | nt | nt
COc1ccccc1NC(=O)CCCC(=O)OCC(=O)c1ccc(F)cc1 | -4 | 0 | -1 | 0 | 0 | 16
CC(=O)Nc1nnc(-c2ccco2)o1 | -3 | 0 | 0 | -3 | 1 | 9
CC(=O)Nc1cccc(-c2ccnc3c2CC(C)(C(=O)NCc2cccs2)O3)c1 (centres undefined) | -2 | 0 | 1 | 7 | nt | nt
CC1=C(SCc2ccccc2)C(=O)c2ccccc2C1=O | 1 | 0 | 21* | -4 | nt | nt
O=C1c2cccc3cccc(c23)C(=O)N1CCc1ccccc1 | -4 | 0 | 2 | -1 | 53* | 3
COCC(=O)Nc1ccc2c(c1)[C@@H]1C[C@H](CC(=O)OC)O[C@H](CO)[C@@H]1O2 | -1 | 0 | -1 | 2 | nt | nt
CCN(CC)C(=O)CSc1nc2ncc(Br)cc2[nH]1 | -3 | 2 | 0 | 0 | 63* | 25
O=C(OCC(=O)N1CCOCC1)c1c(Cl)ccc(Cl)c1Cl | -4 | 0 | 2 | 5 | 48* | 35
O=C(Cn1cnc([N+](=O)[O-])n1)N/N=C/c1ccccc1O | 2 | 0 | 0 | 8 | 1 | ?
O=C(COC(=O)/C=C/c1ccc(Cl)cc1)NC1CC1 | -3 | 0 | 0 | 2 | 1 | nt
Cc1nn(C(=O)c2cc([N+](=O)[O-])ccc2Cl)c(C)c1Br | 0 | 0 | 4 | -10 | 5 | 34
Cc1cccn2c(=O)c(C=NCc3ccco3)c(Nc3ccc(SC(F)F)cc3)nc12 | 1 | 1 | 1 | -3 | 49* | 14
COc1ccc(/C=C/C(=O)c2ccc[nH]2)c(OC)c1OC | -2 | -2 | 4.6* | -4 | 25 | 18
Cc1c(C(=O)Nc2c(C)n(C)n(-c3ccccc3)c2=O)oc2ccc(Cl)cc12 | -5 | -1 | 1 | 12 | 51* | 6
SMILES | MsrA act | TbMetRS inhib | MsrA inhibitor | HTR2A ag | AHR act | AI-2 QS modul
CCOC(=O)CSc1ccc(C(=O)Nc2ccc(OC)cc2)cn1 | -3 | 1 | 1 | 1 | 57* | 21
COc1cccc(NC(=O)CCN2C(=O)c3ccccc3Sc3ncccc32)c1 | -1 | 0 | 1 | -2 | 3 | 12
CCOC(=O)C1=C(Cc2ccc(Cl)cc2)C(=O)c2ccccc2C1=O | 3 | 0 | nt | -3 | 86* | 7
CCOC(=O)c1c(C)[nH]c(C(=O)OCC(=O)Nc2sccc2C(N)=O)c1C | -3 | 0 | -1 | 7 | 53* | 20
O=C(N/N=C/c1ccc2ccccc2c1)c1ccc(COc2ccc3c(c2)CCC3)o1 | -9 | -2 | -1 | -3 | 47* | -10
O=C(NC(=S)NCCc1ccccc1)c1ccccc1 | -2 | 1 | nt | -7 | 69* | 21
CC(C(=O)NCc1ccccc1)n1c(CSCCOc2ccccc2)nc2ccccc21 (centres undefined) | nt | 0 | 1 | -2 | nt | nt
Cc1ccc(-c2cc(-c3ccccc3Cl)[nH]n2)c(O)c1 | 6 | 0 | 0 | 3 | 86* | 4
CC(C)Nc1ncnc2c1cnn2-c1ccccc1 | 0 | 0 | -1 | -4 | -1 | 10
O=P(O)(OCc1ccccc1)OCc1ccccc1 | -1 | 0 | 0 | -2 | 0 | nt
Cc1noc(C)c1S(=O)(=O)N(C)C[C@H]1Oc2ccc(NS(=O)(=O)c3cn(C)cn3)cc2C(=O)N([C@H](C)CO)C[C@@H]1C | -7 | -1 | -1 | 3 | -1 | nt
Cc1[nH]c2ccccc2c1/C=N/NC(=O)c1cc(-c2ccccc2)n[nH]1 | -7 | 0 | 2 | 7 | 59* | -21
O=C(Nc1ccc(OC(F)F)c(Cl)c1)c1cccc(OC(F)F)c1 | -2 | 1 | nt | 1 | -7 | 6
Cc1cc(Br)cc(/C=N/NC(=O)c2ccc3c(c2)OCO3)c1O | -1 | 0 | 1 | -9 | 62* | 0
COc1ccccc1CNC(=O)c1cnc2ccccn2c1=O | -4 | 0 | 3 | 7 | 38 | 6
CCCS(=O)(=O)NC(=O)C1(C)CCN(C(=O)c2c(F)cccc2F)C1 (centres undefined) | -2 | 0 | 0 | 1 | nt | nt
Fc1ccc(C2Nc3cccc4cccc(c34)N2)cc1 | -1 | -1 | 0 | -4 | 51* | 4
CCCCCCCCN1C(=O)[C@@H](CC(=O)N2CCCC2)C[C@@]2(C(=O)OC)C1=C[C@H](C1CCCC1)O[C@@H]2C | nt | nt | 0 | nt | nt | nt
CN(c1cccnc1)c1ccc(NC(=O)Cc2c[nH]c3ccccc23)cc1Br | nt | nt | 1 | nt | nt | nt
Cc1cccc(N=Nc2ccc(O)c3ncccc23)c1 | -1 | 0 | 1 | -4 | 70* | 26
O=C(CC1Sc2ccccc2NC1=O)Nc1cccnc1 (centres undefined) | -4 | 0 | -1 | -2 | 29 | 2
COc1ccc(CCNS(=O)(=O)c2ccc(Br)s2)cc1 | -4 | 0 | 0 | 7 | -2 | -78*
